Reference: paper PMC8861878 (The Journal of pharmacy and pharmacology, 2020)

What was measured:
UGT1A8 = target: T1, UGT1A8 (Homo sapiens, UniProt Q9HAW9); test: Glucuronidation of isobavachin by recombinant UGT1A8, enzyme kinetics; type: in vitro ADME; conditions: formation of G1, substrate inhibition model
T1 sequence (Q9HAW9 26-530): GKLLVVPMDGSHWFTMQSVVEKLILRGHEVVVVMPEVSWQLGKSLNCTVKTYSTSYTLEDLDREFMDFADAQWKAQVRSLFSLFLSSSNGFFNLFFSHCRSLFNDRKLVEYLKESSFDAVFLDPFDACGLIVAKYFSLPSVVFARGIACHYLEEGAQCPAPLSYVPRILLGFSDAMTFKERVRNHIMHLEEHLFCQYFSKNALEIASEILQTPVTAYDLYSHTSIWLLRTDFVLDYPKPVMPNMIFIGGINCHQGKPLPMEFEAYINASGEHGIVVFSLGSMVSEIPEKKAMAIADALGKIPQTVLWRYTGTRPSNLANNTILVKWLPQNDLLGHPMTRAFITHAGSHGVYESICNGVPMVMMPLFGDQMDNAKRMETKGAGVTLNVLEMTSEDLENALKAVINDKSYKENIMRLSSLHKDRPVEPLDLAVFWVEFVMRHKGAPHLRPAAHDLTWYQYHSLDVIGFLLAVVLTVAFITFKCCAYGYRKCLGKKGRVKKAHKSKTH

UGT2B4 = target: T2, UGT2B4 (Homo sapiens, UniProt P06133); test: Glucuronidation of isobavachin by recombinant UGT2B4, enzyme kinetics; type: in vitro ADME; conditions: formation of G1; Michaelis–Menten model
T2 sequence (P06133 24-528): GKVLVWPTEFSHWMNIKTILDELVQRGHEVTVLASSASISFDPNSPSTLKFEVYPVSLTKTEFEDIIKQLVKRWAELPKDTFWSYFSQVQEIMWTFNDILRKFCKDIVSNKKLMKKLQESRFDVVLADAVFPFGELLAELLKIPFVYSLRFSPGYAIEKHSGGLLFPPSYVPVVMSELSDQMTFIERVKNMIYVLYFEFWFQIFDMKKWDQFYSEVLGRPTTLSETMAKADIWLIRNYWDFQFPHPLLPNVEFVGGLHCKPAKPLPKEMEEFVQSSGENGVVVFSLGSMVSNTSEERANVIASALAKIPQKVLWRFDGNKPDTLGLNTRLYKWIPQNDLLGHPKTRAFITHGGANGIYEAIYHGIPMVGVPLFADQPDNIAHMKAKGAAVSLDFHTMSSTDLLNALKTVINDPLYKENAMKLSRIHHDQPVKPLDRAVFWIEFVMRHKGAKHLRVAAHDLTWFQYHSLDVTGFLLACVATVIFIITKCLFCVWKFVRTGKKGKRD

CYP2B6 = target: T3, CYP2B6 (Homo sapiens, UniProt P20813); test: Inhibition of CYP2B6; type: in vitro ADME
T3 sequence (P20813 1-491): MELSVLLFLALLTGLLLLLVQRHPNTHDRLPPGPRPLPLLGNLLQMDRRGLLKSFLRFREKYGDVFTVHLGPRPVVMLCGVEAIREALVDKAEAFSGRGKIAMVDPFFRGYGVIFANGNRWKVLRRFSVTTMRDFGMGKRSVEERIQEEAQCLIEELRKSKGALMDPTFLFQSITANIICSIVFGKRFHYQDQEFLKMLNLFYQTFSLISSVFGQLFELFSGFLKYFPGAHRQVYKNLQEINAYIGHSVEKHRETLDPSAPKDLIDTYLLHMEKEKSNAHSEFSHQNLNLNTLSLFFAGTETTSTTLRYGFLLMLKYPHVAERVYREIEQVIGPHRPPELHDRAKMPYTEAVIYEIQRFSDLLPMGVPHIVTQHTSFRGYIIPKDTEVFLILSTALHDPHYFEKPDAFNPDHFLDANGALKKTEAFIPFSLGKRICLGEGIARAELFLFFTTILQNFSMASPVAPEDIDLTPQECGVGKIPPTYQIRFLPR

CYP2C9 = CYP2C9 (Homo sapiens, UniProt P11712); test: Inhibition of CYP2C9; type: in vitro ADME
Sequence of CYP2C9 (P11712 whole entry): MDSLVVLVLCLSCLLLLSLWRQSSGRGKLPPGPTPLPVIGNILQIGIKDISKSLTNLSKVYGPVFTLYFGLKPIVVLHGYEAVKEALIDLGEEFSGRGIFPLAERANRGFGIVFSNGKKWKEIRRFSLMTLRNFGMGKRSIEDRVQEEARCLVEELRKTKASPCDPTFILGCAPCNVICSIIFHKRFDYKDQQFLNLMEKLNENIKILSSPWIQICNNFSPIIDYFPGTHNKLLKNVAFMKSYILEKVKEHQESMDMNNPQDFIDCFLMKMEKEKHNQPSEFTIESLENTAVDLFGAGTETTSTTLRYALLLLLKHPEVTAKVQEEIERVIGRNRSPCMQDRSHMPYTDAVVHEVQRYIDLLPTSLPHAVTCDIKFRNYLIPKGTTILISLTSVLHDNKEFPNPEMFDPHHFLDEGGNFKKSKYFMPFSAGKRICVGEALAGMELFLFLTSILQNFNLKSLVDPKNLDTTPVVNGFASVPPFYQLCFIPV

CYP2E1 = CYP2E1 (Homo sapiens, UniProt P05181); test: Inhibition of CYP2E1; type: in vitro ADME; conditions: isobavachin 1, 10, 100 μM; substrate chlorzoxazone (200 μM)
Sequence of CYP2E1 (P05181 whole entry): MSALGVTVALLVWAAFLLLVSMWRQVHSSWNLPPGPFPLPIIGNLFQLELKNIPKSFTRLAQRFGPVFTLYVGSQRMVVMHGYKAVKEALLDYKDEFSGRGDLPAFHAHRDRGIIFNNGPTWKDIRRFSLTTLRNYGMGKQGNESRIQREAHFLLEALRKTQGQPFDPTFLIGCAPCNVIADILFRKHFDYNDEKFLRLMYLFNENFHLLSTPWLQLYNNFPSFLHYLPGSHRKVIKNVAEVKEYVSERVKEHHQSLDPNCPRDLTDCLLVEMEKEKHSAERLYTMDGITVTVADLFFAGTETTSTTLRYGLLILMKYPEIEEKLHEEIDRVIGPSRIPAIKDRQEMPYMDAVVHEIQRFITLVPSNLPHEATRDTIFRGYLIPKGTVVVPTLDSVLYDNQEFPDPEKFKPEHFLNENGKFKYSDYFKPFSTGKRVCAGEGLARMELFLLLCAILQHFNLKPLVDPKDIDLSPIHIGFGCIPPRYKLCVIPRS
Outline: (§1)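 Recombinant human CYPs (CYP1A2 and 3A4 at 0.05 mg/ml; CYP2C8 and 2E1 at 0.1 mg/ml) with probe substrate in Tris-HCl 50 mM pH 7.4, MgCl2 5 mM and NADPH 1 mM at 37 °C for 60 min. Run without (control) or with test compound at 1, 10 or 100 μM. Acetonitrile stop; metabolite by UHPLC-TQD-MS; activity versus control, triplicate.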

CYP3A4 = CYP3A4 (Homo sapiens, UniProt P08684); test: Inhibition of CYP3A4; type: in vitro ADME; conditions: isobavachin 1, 10, 100 μM; substrate nifedipine (40 μM)
Sequence of CYP3A4 (P08684 whole entry): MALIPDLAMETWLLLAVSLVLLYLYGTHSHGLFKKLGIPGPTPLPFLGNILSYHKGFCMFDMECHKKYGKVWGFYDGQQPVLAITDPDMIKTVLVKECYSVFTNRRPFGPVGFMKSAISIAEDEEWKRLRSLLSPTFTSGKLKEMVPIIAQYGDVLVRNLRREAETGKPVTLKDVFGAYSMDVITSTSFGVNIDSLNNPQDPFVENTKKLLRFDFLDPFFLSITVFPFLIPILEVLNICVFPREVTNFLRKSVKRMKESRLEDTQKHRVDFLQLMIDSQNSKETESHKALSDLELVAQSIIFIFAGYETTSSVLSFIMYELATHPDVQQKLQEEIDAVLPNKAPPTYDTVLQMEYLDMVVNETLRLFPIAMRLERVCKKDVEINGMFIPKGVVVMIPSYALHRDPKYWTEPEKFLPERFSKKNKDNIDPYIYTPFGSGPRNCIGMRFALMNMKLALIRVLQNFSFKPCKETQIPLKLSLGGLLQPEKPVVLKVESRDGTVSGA
Outline: as §1

UGT2B7 = target: T4, UGT2B7 (Homo sapiens, UniProt P16662); test: Inhibition of UGT2B7; type: in vitro ADME
T4 sequence (P16662 24-529): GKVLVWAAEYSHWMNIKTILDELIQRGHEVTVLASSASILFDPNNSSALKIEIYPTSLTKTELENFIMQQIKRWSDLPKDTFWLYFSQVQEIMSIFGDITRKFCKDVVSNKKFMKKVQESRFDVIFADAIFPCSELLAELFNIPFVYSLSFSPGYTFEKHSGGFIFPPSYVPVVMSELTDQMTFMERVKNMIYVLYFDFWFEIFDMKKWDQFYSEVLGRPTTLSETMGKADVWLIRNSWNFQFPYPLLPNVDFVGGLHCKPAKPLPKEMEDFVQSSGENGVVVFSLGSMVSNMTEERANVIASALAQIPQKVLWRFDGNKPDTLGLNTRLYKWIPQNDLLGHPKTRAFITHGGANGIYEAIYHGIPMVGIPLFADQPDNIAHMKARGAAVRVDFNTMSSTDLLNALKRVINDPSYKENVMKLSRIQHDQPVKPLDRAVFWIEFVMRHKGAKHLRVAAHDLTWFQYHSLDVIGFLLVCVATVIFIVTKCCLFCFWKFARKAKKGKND

expressed CYP enzymes = test: Reaction phenotyping with expressed CYP enzymes; type: in vitro ADME, human; conditions: isobavachin at 10 μM (Figure S4A)
[1] = based on the smallest AIC and SC values

## CC(C)=CCc1c(O)ccc2c1O[C@H](c1ccc(O)cc1)CC2=O [isobavachin]
UGT1A8; substrate inhibition constant
  Ki: 17.04 ± 3.36 µM
UGT1A8
  CLint (CLmax): 46.30 ± 11.05 μl/min per mg
  Vmax: 1607.00 ± 241.00 pmol/min per mg
UGT2B4
  CLint (CLmax): 30.59 ± 3.28 μl/min per mg
  Vmax: 81.29 ± 2.05 pmol/min per mg
CYP2B6
  IC50: 5 ± 0.48 µM
CYP2B6; 10 μM isobavachin
  residual activities: 30.86 % of the negative control
CYP2B6; substrate bupropion, competitive model (not selected)
  Ki: 0.35 ± 0.11 µM
CYP2B6; substrate bupropion, mixed-type model (not selected)
  Ki: 1.46 ± 0.62 µM
CYP2B6; substrate bupropion, non-competitive model (selected, smallest AIC and SC)
  Ki: 1.93 ± 0.18 µM
CYP2B6; [1]
  Inhibition type: non-competitive inhibition mode
CYP2B6; substrate bupropion, mixed-type model
  α: 1.49 ± 0.92
CYP2C9
  IC50: 0.04 ± 0.005 µM
CYP2C9; 10 μM isobavachin
  residual activities: 1.04 % of the negative control
CYP2C9; substrate tolbutamide, mixed-type model (not selected)
  Ki: 0.27 ± 0.1 µM
CYP2C9; substrate tolbutamide, non-competitive model (selected, smallest AIC and SC)
  Ki: 0.22 ± 0.02 µM
CYP2C9; [1]
  Inhibition type: non-competitive inhibition mode
CYP2C9; substrate tolbutamide, mixed-type model
  α: 0.70 ± 0.49
CYP2E1
  inhibitory effects: negligible or weak
CYP3A4
  inhibitory effects: negligible or weak
UGT2B7
  IC50: 0.09 ± 0.01 µM
UGT2B7; 10 μM isobavachin
  residual activities: 19.32 % of the negative control
UGT2B7; substrate zidovudine, mixed-type model (not selected)
  Ki: 0.04 ± 0.01 µM
UGT2B7; substrate zidovudine, non-competitive model (selected, smallest AIC and SC)
  Ki: 0.05 ± 0.01 µM
UGT2B7; [1]
  Inhibition type: non-competitive inhibition mode
UGT2B7; substrate zidovudine, mixed-type model
  α: 1.80 ± 0.93
Expressed CYP enzymes
  CYP isozymes participating in oxidation: CYP1A1, 1A2, 1B1, 2C8, 2C9, 2C19 and 2D6 all participated in the oxidation
